Data on 1 compound can be found in ChEMBL document CHEMBL3734738, “A structure-activity relationship of non-peptide macrocyclic histone deacetylase inhibitors and their anti-proliferative and anti-inflammatory activities” (Bioorg Med Chem, 2015).

One series has as its target Histone deacetylase 1 (Homo sapiens, UniProt Q13547). Put plainly: Inhibition of recombinant HDAC1 (unknown origin) expressed in Escherichia coli BL21(DE3) after 60 mins using trichostatin A by label-free mass spectrometry-based SAMDI assay.
Series [1] has as its target T1, Protein deacetylase HDAC6 (Homo sapiens, UniProt Q9UBN7).
T1 sequence (Q9UBN7 whole entry): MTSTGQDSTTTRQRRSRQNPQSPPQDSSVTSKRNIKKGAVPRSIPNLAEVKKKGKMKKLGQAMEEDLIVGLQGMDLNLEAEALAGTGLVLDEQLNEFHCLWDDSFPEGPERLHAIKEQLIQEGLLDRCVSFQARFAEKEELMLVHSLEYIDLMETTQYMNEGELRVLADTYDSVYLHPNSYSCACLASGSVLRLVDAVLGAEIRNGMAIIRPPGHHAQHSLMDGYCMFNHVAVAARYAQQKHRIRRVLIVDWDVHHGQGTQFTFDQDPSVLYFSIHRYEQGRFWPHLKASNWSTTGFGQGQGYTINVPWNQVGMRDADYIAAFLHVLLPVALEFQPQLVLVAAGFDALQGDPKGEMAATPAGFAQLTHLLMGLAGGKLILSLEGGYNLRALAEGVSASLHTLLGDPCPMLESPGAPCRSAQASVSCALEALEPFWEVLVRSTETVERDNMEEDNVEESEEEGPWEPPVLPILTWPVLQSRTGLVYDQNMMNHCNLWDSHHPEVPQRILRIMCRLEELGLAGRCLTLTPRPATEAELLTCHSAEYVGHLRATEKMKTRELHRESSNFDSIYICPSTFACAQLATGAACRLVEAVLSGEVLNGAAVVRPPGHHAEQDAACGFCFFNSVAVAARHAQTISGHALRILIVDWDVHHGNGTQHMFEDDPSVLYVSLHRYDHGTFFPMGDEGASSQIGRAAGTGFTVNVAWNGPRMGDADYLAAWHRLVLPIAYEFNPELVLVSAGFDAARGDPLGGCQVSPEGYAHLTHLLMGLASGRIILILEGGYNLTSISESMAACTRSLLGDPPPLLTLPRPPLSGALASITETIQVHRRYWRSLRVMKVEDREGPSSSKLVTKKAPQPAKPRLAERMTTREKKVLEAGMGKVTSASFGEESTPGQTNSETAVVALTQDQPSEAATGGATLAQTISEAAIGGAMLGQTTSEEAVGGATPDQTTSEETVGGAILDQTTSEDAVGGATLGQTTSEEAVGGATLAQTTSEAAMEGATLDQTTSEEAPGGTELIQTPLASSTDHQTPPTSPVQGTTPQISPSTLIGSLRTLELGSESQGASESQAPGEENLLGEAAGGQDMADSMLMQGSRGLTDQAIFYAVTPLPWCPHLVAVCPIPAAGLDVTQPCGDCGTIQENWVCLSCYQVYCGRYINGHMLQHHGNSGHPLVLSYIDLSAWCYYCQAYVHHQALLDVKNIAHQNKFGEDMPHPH
Put plainly: Inhibition of recombinant HDAC6 (unknown origin) expressed in Escherichia coli BL21(DE3) after 60 mins using trichostatin A by label-free mass spectrometry-based SAMDI assay.

The target of a further series is T2, Histone deacetylase 8 (Homo sapiens, UniProt Q9BY41).
T2 sequence (Q9BY41 whole entry): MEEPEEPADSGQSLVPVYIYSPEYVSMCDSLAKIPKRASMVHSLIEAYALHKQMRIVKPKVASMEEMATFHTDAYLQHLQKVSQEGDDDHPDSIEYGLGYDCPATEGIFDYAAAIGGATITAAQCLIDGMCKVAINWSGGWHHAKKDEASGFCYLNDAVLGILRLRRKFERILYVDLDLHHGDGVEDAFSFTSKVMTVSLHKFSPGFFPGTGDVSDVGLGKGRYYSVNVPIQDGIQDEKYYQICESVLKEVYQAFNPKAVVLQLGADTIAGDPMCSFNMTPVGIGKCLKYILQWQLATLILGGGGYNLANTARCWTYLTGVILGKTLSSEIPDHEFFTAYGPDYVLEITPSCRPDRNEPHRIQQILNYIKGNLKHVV
Put plainly: Inhibition of recombinant HDAC8 (unknown origin) expressed in Escherichia coli BL21(DE3) after 60 mins using trichostatin A by label-free mass spectrometry-based SAMDI assay.

In the next series the test system is A549. Put plainly: Cytotoxicity against human A549 cells after 72 hrs by MTS assay. The following applies: Homo sapiens, A549, 72 h; read-out: IC50. It counts as functional, cell-based. The method in brief:
(§1)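 Cells kept in DMEM with 10% FBS and 1% penicillin-streptomycin, seeded in 96-well plates for 24 h, then exposed to a range of drug concentrations for 72 h at 0.1% DMSO; viability read by MTS assay per manufacturer's protocol.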

A further series has as its system MCF7. Put plainly: Cytotoxicity against human MCF7 cells after 72 hrs by MTS assay. It counts as functional, cell-based. Conditions: Homo sapiens, MCF7, 72 h; read-out: IC50. The method in brief: as §1
The subject of the next series is Vero. Put plainly: Cytotoxicity against African green monkey Vero cells after 72 hrs by MTS assay. Type of series: cell-based. Conditions: Chlorocebus sabaeus. The method in brief:
as §1

A short description of series [2]: Selectivity ratio of IC50 for African green monkey Vero cells to IC50 for human A549 cells. Type of series: ADME, cell-based. Conditions: Vero cells and A549 cells, read-out: Ratio IC50. The method in brief: (§2)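 Cell viability (MTS) was measured in A549, MCF-7 and Vero cells kept in DMEM with 10% FBS and 1% penicillin-streptomycin. Cells were plated 24 h before drug, then exposed to a range of concentrations for 72 h, with DMSO held at 0.1%. The ratio divides the Vero IC50 by the IC50 for the tumour line, both from this assay.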

Series [3] in a line: Selectivity ratio of IC50 for African green monkey Vero cells to IC50 for human MCF7 cells. Type of series: ADME, cell-based. Conditions: Vero cells and MCF7 cells, read-out: Ratio IC50. In a few lines: as §2

The structures appear in SMILES notation.

Sequence of Histone deacetylase 1 (Q13547 whole entry): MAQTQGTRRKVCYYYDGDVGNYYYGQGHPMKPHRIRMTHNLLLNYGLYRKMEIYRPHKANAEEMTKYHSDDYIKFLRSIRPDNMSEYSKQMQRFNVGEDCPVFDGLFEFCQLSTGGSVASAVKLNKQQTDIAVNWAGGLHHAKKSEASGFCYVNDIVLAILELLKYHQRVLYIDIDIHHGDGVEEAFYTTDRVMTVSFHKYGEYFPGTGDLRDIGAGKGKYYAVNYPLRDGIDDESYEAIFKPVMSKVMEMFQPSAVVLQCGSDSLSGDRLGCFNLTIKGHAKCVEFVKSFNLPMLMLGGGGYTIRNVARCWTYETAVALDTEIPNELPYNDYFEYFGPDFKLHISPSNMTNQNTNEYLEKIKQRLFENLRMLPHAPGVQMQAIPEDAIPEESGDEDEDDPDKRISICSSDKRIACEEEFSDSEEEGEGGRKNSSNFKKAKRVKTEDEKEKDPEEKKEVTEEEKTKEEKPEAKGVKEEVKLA

Consider `CC[C@H]1OC(=O)[C@H](C)C(=O)[C@H](C)[C@@H](O[C@@H]2O[C@H](C)C[C@H](N(C)Cc3cccc(-c4cn(CCCCCCC(=O)NO)nn4)c3)[C@H]2O)[C@@](C)(OC)C[C@@H](C)C2=NCCN3C(=O)O[C@@]1(C)[C@H]3[C@H]2C`, for which the IC50 on Histone deacetylase 1 was 54.5 nM; in series [1], 3.76 nM; on Histone deacetylase 8 it was 310 nM; with A549, 7480 nM; in the series with MCF7, 860 nM; with Vero, over 20000 nM. Also, the selectivity ratio in series [2] came to 2.7; in series [3], 23.
